# Measurements: ChEMBL document CHEMBL1149458, “Synthesis and pharmacological evaluation of second-generation phosphatidic acid derivatives as lysophosphatidic acid receptor ligands” (Bioorg Med Chem Lett, 2006)
# Active and inactive are the calls of the source. No cut-off for these calls is given here.
# What was measured:
# [1] = molecular target: Lysophosphatidic acid receptor 1 (Homo sapiens, UniProt Q92633); assay: Activity at LPA1 receptor transfected RH7777 cells; assay type: cell-based
# Method in brief: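 RH7777 cells, which lack endogenous LPA GPCR, were stably transfected with LPA1. Intracellular Ca2+ transients were recorded after applying increasing concentrations of compound to build dose–response relationships, with LPA 18:1 as the reference agonist.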
# [2] = molecular target: T1, Lysophosphatidic acid receptor 3 (Homo sapiens) (UniProt Q9UBY5); assay: Activity at LPA3 receptor transfected RH7777 cells; assay type: cell-based
# T1 sequence (whole entry): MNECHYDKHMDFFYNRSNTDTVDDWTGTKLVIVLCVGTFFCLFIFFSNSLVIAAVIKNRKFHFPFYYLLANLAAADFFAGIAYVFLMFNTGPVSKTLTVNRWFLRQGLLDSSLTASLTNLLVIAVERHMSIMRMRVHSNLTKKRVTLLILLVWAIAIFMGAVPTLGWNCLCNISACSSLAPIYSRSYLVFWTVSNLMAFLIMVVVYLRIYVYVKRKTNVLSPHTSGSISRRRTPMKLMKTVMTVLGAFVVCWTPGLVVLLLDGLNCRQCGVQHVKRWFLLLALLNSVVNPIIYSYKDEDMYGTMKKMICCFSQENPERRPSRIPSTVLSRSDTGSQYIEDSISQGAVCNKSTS
# Method in brief: (§1)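 RH7777 cells, which lack LPA GPCR, stably transfected with the single receptor (LPA2 or LPA3). Intracellular Ca2+ transients recorded after applying increasing compound concentrations, benchmarked against LPA 18:1, to assess agonist and antagonist activity.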
# [3] = molecular target: T2, Peroxisome proliferator-activated receptor gamma (Homo sapiens) (UniProt P37231); assay: Activation of PPARgamma in CV1 cells transfected with PPARgamma and luciferase reporter gene; assay type: functional, cell-based; conditions: CV-1
# T2 sequence (whole entry): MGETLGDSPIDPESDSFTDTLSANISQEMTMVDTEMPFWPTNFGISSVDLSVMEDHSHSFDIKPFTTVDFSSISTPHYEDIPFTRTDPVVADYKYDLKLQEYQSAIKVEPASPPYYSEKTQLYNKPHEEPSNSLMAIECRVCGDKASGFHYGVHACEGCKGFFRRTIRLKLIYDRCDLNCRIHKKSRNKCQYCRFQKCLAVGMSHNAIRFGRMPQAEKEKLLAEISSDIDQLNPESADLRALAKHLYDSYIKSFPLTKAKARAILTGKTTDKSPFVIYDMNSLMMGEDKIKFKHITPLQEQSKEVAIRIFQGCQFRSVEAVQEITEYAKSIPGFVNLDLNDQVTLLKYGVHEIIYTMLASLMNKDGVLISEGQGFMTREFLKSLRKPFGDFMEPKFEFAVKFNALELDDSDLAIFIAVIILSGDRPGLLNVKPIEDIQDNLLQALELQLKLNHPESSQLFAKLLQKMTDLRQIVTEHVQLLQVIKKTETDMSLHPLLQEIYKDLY
# Method in brief: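 CV1 cells transfected with PPARγ and a PPRE-Acox-Rluc reporter, treated 20 h with vehicle or 10 µM compound in DMSO. Luciferase and β-galactosidase activities measured in cell lysate (mean ± SEM, n = 4). Rosiglitazone used as reference agonist; significance versus vehicle control.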
# [4] = system: RH7777 (Rattus norvegicus); assay: Ability to evoke intracellular calciums transient in wild-type RH7777 cells
# [5] = molecular target: Lysophosphatidic acid receptor 2 (Homo sapiens) (UniProt Q9HBW0); assay: Activity at LPA2 receptor transfected RH7777 cells; assay type: cell-based; method in brief: as §1
# Autotaxin = Autotaxin (Homo sapiens, UniProt Q13822); assay: Inhibition of recombinant ATX from transfected HEK293 cells; assay type: cell-based; conditions: for inhibition: concentration not given here
# Method in brief: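 Recombinant ATX in conditioned medium from transiently transfected HEK293 cells, assayed by hydrolysis of the substrate bis(para-nitrophenyl) phosphate.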
# Lysophosphatidic acid receptor 2 (Homo sapiens), sequence (Q9HBW0 whole entry): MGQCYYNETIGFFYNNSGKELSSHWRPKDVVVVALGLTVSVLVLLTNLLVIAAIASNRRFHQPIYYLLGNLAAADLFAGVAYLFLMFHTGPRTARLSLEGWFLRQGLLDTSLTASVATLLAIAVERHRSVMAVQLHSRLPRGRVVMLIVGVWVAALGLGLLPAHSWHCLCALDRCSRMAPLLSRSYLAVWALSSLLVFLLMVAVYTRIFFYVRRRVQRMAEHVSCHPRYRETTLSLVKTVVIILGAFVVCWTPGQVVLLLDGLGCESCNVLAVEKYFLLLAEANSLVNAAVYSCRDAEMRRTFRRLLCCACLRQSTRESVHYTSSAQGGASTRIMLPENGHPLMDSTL
# Lysophosphatidic acid receptor 1, sequence (Q92633 whole entry): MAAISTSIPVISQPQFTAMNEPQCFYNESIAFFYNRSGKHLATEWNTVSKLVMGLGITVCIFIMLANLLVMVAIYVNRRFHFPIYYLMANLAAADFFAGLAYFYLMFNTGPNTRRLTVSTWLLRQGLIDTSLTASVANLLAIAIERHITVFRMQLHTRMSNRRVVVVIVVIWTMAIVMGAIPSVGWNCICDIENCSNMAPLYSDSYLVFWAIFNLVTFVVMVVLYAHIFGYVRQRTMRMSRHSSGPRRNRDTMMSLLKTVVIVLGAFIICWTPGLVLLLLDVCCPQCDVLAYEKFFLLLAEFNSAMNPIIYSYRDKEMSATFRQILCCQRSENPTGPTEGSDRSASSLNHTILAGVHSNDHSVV
smiles,measurement,setting,value
CCCCCCCCOC[C@H](COP(=O)(O)O)OCCCCCCCC,Emax,[1],57%
same,Emax,[2],109%
same,Activity,[3],Active
same,Activity,[4],inactive
CCCCCCCCNC(=O)[C@@H](COP(O)(O)=S)NC(=O)CCCCCCC,Activity,[3],inactive
CCCCCCCC(=O)OC[C@@H](COP(=O)(O)O)OC(=O)CCCCCCC,Activity,[3],inactive
CCCCCCCCOC[C@H](COP(O)(O)=S)OCCCCCCCC,Emax,[1],30%
same,Emax,[2],109%
same,Emax,[5],27%
same,Activity,[3],Active
same,Activity,[4],inactive
CCCCCCCCOC[C@@H](COP(O)(O)=S)OCCCCCCCC,Activity,[3],Active
same,Activity,[4],inactive
CCCCCCCCNC(=O)[C@@H](COP(=O)(O)O)NC(=O)CCCCCCC,Activity,[3],inactive
CCCCCCCC(=O)OC[C@H](COP(=O)(O)O)OC(=O)CCCCCCC,IC50,[1],692 nM
same,Ki,[1],407 nM
same,IC50,Autotaxin,1640 nM
same,inhibition,Autotaxin,49.9%
CCCCCCCCOC[C@@H](COP(=O)(O)O)OCCCCCCCC,Activity,[3],Active
same,Activity,[4],inactive
CCCCCCCC(=O)OC[C@H](COP(O)(O)=S)OC(=O)CCCCCCC,Emax,[5],58%
same,Activity,[3],inactive
same,IC50,Autotaxin,597 nM
same,inhibition,Autotaxin,72.5%
CCCCCCCC(=O)OC[C@@H](COP(O)(O)=S)OC(=O)CCCCCCC,Emax,[2],30%
same,Emax,[5],17%
same,Activity,[3],inactive
same,IC50,Autotaxin,727 nM
same,inhibition,Autotaxin,52.3%
CCCCCCCCNC(=O)[C@H](COP(O)(O)=S)NC(=O)CCCCCCC,Activity,[3],inactive
